Screening results (PubChem)
Hits are enriched below; roughly 1.8% of the tested compounds scored in any of these assays.
CHRM4 PAM: human M4 muscarinic receptor positive allosteric modulators, primary screen, CHO-K1 cells, Fluo-8 calcium fluorescence | Muscarinic acetylcholine receptor M4 (Homo sapiens), P08173 | CHO-K1 hM4/Gqi5, ACh EC20; 0% = ACh EC20, 100% = maximal ACh | activation, % at 3 µM | 360,000 tested, 0.4% active | AID 624126, 2012;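 active means activation above its plate's cutoff, the mean activation of sample wells plus 3 SD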
CHRM5 antagonist: human M5 muscarinic receptor antagonists, primary screen, CHO cells, Fluo-8 calcium fluorescence; Muscarinic acetylcholine receptor M5 (Homo sapiens), P08912; CHO-hM5 cells, ACh EC80; inhibition, % at 3 µM; 360,000 tested, 0.59% active;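 active means inhibition above a per-plate cutoff, the mean of that plate's test compounds plus 3 SD, cut at about 27% in these data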;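 further: 0% = acetylcholine EC80 with DMSO and 100% = DMSO without agonist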
Target sequence (P08912 whole entry, looked up): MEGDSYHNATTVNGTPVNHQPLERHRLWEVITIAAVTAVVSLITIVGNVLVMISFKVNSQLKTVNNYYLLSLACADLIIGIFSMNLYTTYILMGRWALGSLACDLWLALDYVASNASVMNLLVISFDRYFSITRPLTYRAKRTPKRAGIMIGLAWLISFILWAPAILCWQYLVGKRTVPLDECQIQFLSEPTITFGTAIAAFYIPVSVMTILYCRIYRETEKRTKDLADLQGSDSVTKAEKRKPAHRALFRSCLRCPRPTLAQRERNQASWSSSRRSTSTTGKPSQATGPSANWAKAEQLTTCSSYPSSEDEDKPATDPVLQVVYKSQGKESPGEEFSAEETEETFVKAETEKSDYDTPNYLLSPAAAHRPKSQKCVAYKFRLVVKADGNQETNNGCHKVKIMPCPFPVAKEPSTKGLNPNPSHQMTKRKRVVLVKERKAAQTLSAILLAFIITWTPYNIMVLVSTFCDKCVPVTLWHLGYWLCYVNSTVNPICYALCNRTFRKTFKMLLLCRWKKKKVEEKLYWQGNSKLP
CHRM4 antagonist: human M4 muscarinic receptor antagonists, primary screen, CHO cells, Fluo-8 calcium fluorescence. CHO-hM4 cells, ACh EC80. Muscarinic acetylcholine receptor M4 (Homo sapiens), P08173. AID 624125, 2012. 360,000 tested, 0.73% active. inhibition, % at 3 µM;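 active means inhibition above its plate's cutoff, the mean inhibition of sample wells plus 3 SD, cut at about 27% in these data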;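 further: 0% = acetylcholine EC80 with DMSO and 100% = DMSO without agonist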
M5 PAM: human M5 muscarinic receptor positive allosteric modulators, primary screen, CHO-K1 cells, Fluo-8 calcium fluorescence. 360,000 tested, 0.3% active. activation, % at 3 µM. CHO-K1 hM5, ACh EC20 PAM; 0% = ACh EC20, 100% = ACh EC100. Muscarinic acetylcholine receptor M5 (Homo sapiens), P08912;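 active means activation above the run cutoff, the mean activation of all test compounds plus 3 SD, cut at about 18% in these data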
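System: CHO-K1 hM5 cells. Reagent: acetylcholine, EC20 level. Compound dosing: single dose, 3 µM nominal final test concentration. Timing: Post-acetylcholine fluorescence recording 140 s. Detection: Fluo-8 calcium fluorescence. Read-out: % activation, ACh-normalized. Benchmarks: ACh EC20 and EC100 wells. Repeats: singlicate, one well per test compound.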
CHRM5 agonist: human M5 muscarinic receptor agonists, primary screen, CHO-K1 cells, Fluo-8 calcium fluorescence. Muscarinic acetylcholine receptor M5 (Homo sapiens), P08912. 360,000 tested, 0.19% active. CHO-K1 hM5 cells; 0% DMSO wells, 100% maximal acetylcholine response. AID 624037, 2012. activation, % at 3 µM;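 active means activation above the run's mean over test compounds plus 3 SD, cut at about 23% in these data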;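 further: signal is peak over basal fluorescence ratio across the kinetic read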
M4 ag: human M4 muscarinic receptor agonists, primary screen, CHO-K1 cells, Fluo-8 calcium fluorescence; activation, % at 3 µM; 360,000 tested, 0.14% active; CHO-K1 hM4/Gqi5; vehicle 0%, full acetylcholine response 100%; Muscarinic acetylcholine receptor M4 (Homo sapiens), P08173;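 active means activation above the run mean over all test wells plus 3 SD, cut at about 32% in these data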;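 further: peak over basal fluorescence ratio per well then scaled between controls; 0% = DMSO wells and 100% = acetylcholine at EC100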
Starred values were filed as active, the others as inactive.

Screening CN1CCCN=C1COC(=O)C(O)(c1ccccc1)C1CCCCC1 (stereo not given) returned CHRM4 PAM -18, CHRM5 antagonist 99*, CHRM4 antagonist 99*, M5 PAM -18, CHRM5 agonist -2 and M4 ag 1.
For C/C=C\C(=O)Nc1cccc(C2=NOC3(C2)C[C@@H](C(N)=O)N(C(=O)c2ccc(Cl)cc2)C3)c1 (stereo not given in full) the results were CHRM4 PAM 7, CHRM5 antagonist 1, CHRM4 antagonist -6, M5 PAM 19*, CHRM5 agonist -2 and M4 ag 1.
For O=C(CNC(=O)c1cnccn1)Nc1ccc(F)c(F)c1F the results were CHRM4 PAM 7, CHRM5 antagonist -12, CHRM4 antagonist -8, M5 PAM 21*, CHRM5 agonist 15 and M4 ag 1.
`Cc1cc(C)cc(NC(=O)CSc2nc3[nH]ncc3c(=O)[nH]2)c1` gave CHRM4 PAM 31*, CHRM5 antagonist -4, CHRM4 antagonist -9, M5 PAM 22*, CHRM5 agonist -4 and M4 ag 1.
Cc1ccccc1NC(=O)CC1SC(=NC2CCCCC2)NC1=O (stereo not given) was read as CHRM4 PAM 4, CHRM5 antagonist -5, CHRM4 antagonist -1, M5 PAM -2, CHRM5 agonist -3 and M4 ag 1.
`CC1CCCCN1C(=O)CSc1nc(N)cc(=O)[nH]1` (stereo not given) gave CHRM4 PAM 3, CHRM5 antagonist -5, CHRM4 antagonist 10, M5 PAM 4, CHRM5 agonist -2 and M4 ag 1.
Cc1ccc(-n2c(CSc3nc(C)cc(C)n3)nnc2SCC(=O)Nc2nccs2)cc1 was read as CHRM4 PAM 25, CHRM5 antagonist -6, CHRM4 antagonist 38*, M5 PAM 9, CHRM5 agonist 4 and M4 ag 3.
For CSc1ccc(C(=O)C2CCCN(Cc3ccc(N4CCNC4=O)cc3)C2)cc1 (stereo not given) the results were CHRM4 PAM -22, CHRM5 antagonist -4, CHRM4 antagonist 70*, M5 PAM -14, CHRM5 agonist -11 and M4 ag 2.
CCOC(=O)C1CCCN(C(=S)Nc2ccc(C)cc2C)C1 (stereo not given) was read as CHRM4 PAM 10, CHRM5 antagonist 10, CHRM4 antagonist 4, M5 PAM -6, CHRM5 agonist 36* and M4 ag 2.
For Cc1ccc(C(C(=O)NC2CCCCC2)N(CC2CCCO2)C(=O)CCCC(=O)Nc2ccccn2)cc1 (stereo not given) the results were CHRM4 PAM -3, CHRM5 antagonist 8, CHRM4 antagonist 0, M5 PAM -2, CHRM5 agonist -3 and M4 ag 3.
Screening Cc1nccn1-c1c2c(c(C#N)c3nc4ccccc4n13)CCCC2 returned CHRM4 PAM 6, CHRM5 antagonist 4, CHRM4 antagonist -4, M5 PAM 4, CHRM5 agonist -1 and M4 ag 1.
`CC(Oc1ccc2c3c(c(=O)oc2c1)CCC3)C(=O)NCc1cccnc1` (stereo not given) gave CHRM4 PAM 19*, CHRM5 antagonist 15, CHRM4 antagonist 16, M5 PAM -4, CHRM5 agonist -4 and M4 ag 2.
Screening NC(=O)c1ccsc1NC(=O)CSc1ccccc1F returned CHRM4 PAM 3, CHRM5 antagonist 2, CHRM4 antagonist 5, M5 PAM 0, CHRM5 agonist 5 and M4 ag 4.
For CCC(C)c1ccc(S(=O)(=O)N2CCN(CC(O)COCC3CCCO3)CC2)cc1 (stereo not given) the results were CHRM4 PAM 1, CHRM5 antagonist 6, CHRM4 antagonist 3, M5 PAM -2, CHRM5 agonist 3 and M4 ag 1.
